Measured values: ChEMBL document CHEMBL5705891, “Small-molecule kinase inhibitors provide insight into Mps1 cell cycle function” (Nat Chem Biol, 2010)
pKd: −log10 of the molar value. Values belong to the compound of their own block, whether it stands above or below them. Activity calls are given as the source filed them. No cut-off for these calls is given here.

Experiments:
UTRM10 [1] = test: Induction of chromosome mis-segregation in UTRM10 cells (unknown origin) expressing LAP-tagged Mps1 M602Q mutant co-transfected with H2B-EYFP at 10 uM by time-lapse microscopy; type: functional, cell-based
Focal adhesion kinase 1 = Focal adhesion kinase 1 (Homo sapiens, UniProt Q05397); test: Binding affinity to FAK (unknown origin) assessed as dissociation constant by Ambit kinase binding assay
MCF-10A = test: Antiproliferative activity against human MCF-10A cells assessed as loss of clonal survival upto 25 uM incubated for 10 days by crystal violet staining based assay; type: toxicity, cell-based; conditions: 240 h, time 10 day
[2] = target: Proto-oncogene tyrosine-protein kinase ROS (Homo sapiens) (UniProt P08922); test: Inhibition of ROS1 (unknown origin) assessed as residual enzyme activity at 10 uM by Ambit kinase binding assay relative to control
UTRM10 [3] = test: Inhibition of hyperphosphorylation of LAP-tagged Mps1 M602Q mutant (unknown origin) expressed in UTRM10 cells (unknown origin) measured after 90 mins by immunoblot analysis; type: cell-based; conditions: Homo sapiens
[4] = target: Tyrosine-protein kinase receptor UFO (Homo sapiens) (UniProt P30530); test: Inhibition of AXL (unknown origin) assessed as residual enzyme activity at 10 uM by Ambit kinase binding assay relative to control
U2OS [5] = test: Initiation of anaphase in human U2OS cells expressing histone H2B-GFP measured for 60 mins by fluorescence time-lapse microscopy; type: functional, cell-based; conditions: dose 5-10 µM
Method in brief: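 U2OS H2B-GFP cells were given DMSO or inhibitor and imaged by fluorescence time-lapse at 37°C, 5% CO₂, one frame every 2 min. NEBD-to-anaphase time was scored for 100 cells per population and plotted as cumulative percentage initiating anaphase.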

[6] = target: Insulin-like growth factor 1 receptor (Homo sapiens, UniProt P08069); test: Inhibition of IGF1R (unknown origin) assessed as residual enzyme activity at 10 uM by Ambit kinase binding assay relative to control
U2OS [7] = test: Reversal of nocodazole-induced mitotic arrest in human U2OS cells assessed as decrease in cyclin B level at 0.3 to 10 uM incubated for 4 hrs by immunoblot analysis; type: functional, cell-based; conditions: dose 0.3-10 µM
A549 = test: Antiproliferative activity against human A549 cells assessed as loss of clonal survival upto 10 uM incubated for 10 days by crystal violet staining based assay; type: functional, cell-based; conditions: time 10.0 day
Method in brief: (§1)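 Colony outgrowth: cells plated at 200 cells per 60-mm dish, exposed to compound or DMSO vehicle and stained with crystal violet after 10 days. HCT116 grown in McCoy's 5A; A549 and HeLa in DMEM; hTERT-RPE1 in DMEM/F-12. All media had 10% FBS and penicillin/streptomycin, 37°C, 5% CO2. Quantified from 3 independent experiments, mean + SD, Student's t test.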

U2OS [8] = test: Effect on thymidine-treated human U2OS cell populations after two cell doubling at 10 uM incubated for 4 hrs followed by thymidine release by immunofluorescence imaging analysis; type: functional, cell-based
[9] = target: Serine/threonine-protein kinase 33 (Homo sapiens, UniProt Q9BYT3); test: Inhibition of STK33 (unknown origin) assessed as residual enzyme activity at 10 uM by Ambit kinase binding assay relative to control
[10] = target: Mitogen-activated protein kinase 1 (Homo sapiens, UniProt P28482); test: Inhibition of ERK2 (unknown origin) assessed as residual enzyme activity at 10 uM by Ambit kinase binding assay relative to control
U2OS [11] = test: Reversal of nocodazole-induced mitotic arrest in human U2OS cells assessed as Ser10 phosphorylated Histone H3-positive 4c population at 10 uM incubated for 16 hrs by flow cytometry (reference value: 94 %); type: functional
[12] = target: Dual specificity protein kinase CLK4 (Homo sapiens) (UniProt Q9HAZ1); test: Inhibition of CLK4 (unknown origin) assessed as residual enzyme activity at 10 uM by Ambit kinase binding assay relative to control
HCT-116 = test: Cytotoxicity against human HCT-116 cells assessed as loss of cell viability at 5 to 10 uM incubated for 10 days by crystal violet staining based assay; type: functional; conditions: dose 5-10 µM, time 10.0 day; method in brief: as §1
TERT-RPE1 [13] = test: Antiproliferative activity against hTERT-RPE1 cells at 10 uM incubated for 4 days by Syto60 staining based assay; type: toxicity, cell-based; conditions: human, tert-rpe1, 96 h, time 4 day
U2OS [14] = test: Induction of multipolar anaphases in thymidine-treated human U2OS cells expressing H2B-GFP and Plk4 overexpression measured for 30 mins by time lapse imaging analysis; type: functional, cell-based
Method in brief: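 Doxycycline-inducible Plk4 U2OS cells expressing H2B-GFP were blocked with thymidine for 18 hrs and released into doxycycline (2 μg·ml⁻¹) for 10 hrs. A second 18-hr thymidine block followed, then release for 6 hrs before 5 μM inhibitor, with or without Plk4 induction. Cells were imaged by time-lapse at 37°C, 5% CO₂, timed from NEBD, and bipolar versus multipolar anaphases were scored. Values are mean ± SD of 3 independent experiments.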

U2OS [15] = test: Reversal of paclitaxel-induced mitotic arrest in human U2OS cells assessed as accumulation of 4N phosphorylated Histone H3-negative cells incubated for 16 hrs by flow cytometry; type: functional, cell-based; conditions: dose 5-10 µM
[16] = target: Dual specificity protein kinase CLK1 (Homo sapiens, UniProt P49759); test: Binding affinity to CLK1 (unknown origin) assessed as dissociation constant by Ambit kinase binding assay
TERT-RPE1 [17] = test: Induction of aneuploidy in human TERT-RPE1 cells assessed as average chromosome number at 10 uM treated for 24 hrs by karyo-typing analysis (reference value: 45.9 +/- 0.3); type: functional
Method in brief: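 Asynchronous cells were exposed to 10 μM compound for 24 h. Medium was then replaced with medium containing 100 ng/mL colcemid for 2 h to arrest cells in metaphase, after which cells were harvested and karyotyped.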

[18] = target: MAP kinase-interacting serine/threonine-protein kinase 2 (Homo sapiens) (UniProt Q9HBH9); test: Inhibition of MKNK2 (unknown origin) assessed as residual enzyme activity at 10 uM by Ambit kinase binding assay relative to control
[19] = target: Serine/threonine-protein kinase 24 (Homo sapiens) (UniProt Q9Y6E0); test: Inhibition of MST3 (unknown origin) assessed as residual enzyme activity at 10 uM by Ambit kinase binding assay relative to control
[20] = target: Serine/threonine-protein kinase 16 (Homo sapiens) (UniProt O75716); test: Inhibition of STK16 (unknown origin) assessed as residual enzyme activity at 10 uM by Ambit kinase binding assay relative to control
[21] = target: Cyclin-dependent kinase 7 (Homo sapiens) (UniProt P50613); test: Inhibition of CDK7 (unknown origin) assessed as residual enzyme activity at 10 uM by Ambit kinase binding assay relative to control
[22] = target: Receptor-interacting serine/threonine-protein kinase 4 (Homo sapiens) (UniProt P57078); test: Inhibition of RIPK4 (unknown origin) assessed as residual enzyme activity at 10 uM by Ambit kinase binding assay relative to control
[23] = target: Serine/threonine-protein kinase RIO1 (Homo sapiens) (UniProt Q9BRS2); test: Inhibition of RIOK1 (unknown origin) assessed as residual enzyme activity at 10 uM by Ambit kinase binding assay relative to control
Serine/threonine-protein kinase RIO1 (Homo sapiens), sequence (Q9BRS2 whole entry): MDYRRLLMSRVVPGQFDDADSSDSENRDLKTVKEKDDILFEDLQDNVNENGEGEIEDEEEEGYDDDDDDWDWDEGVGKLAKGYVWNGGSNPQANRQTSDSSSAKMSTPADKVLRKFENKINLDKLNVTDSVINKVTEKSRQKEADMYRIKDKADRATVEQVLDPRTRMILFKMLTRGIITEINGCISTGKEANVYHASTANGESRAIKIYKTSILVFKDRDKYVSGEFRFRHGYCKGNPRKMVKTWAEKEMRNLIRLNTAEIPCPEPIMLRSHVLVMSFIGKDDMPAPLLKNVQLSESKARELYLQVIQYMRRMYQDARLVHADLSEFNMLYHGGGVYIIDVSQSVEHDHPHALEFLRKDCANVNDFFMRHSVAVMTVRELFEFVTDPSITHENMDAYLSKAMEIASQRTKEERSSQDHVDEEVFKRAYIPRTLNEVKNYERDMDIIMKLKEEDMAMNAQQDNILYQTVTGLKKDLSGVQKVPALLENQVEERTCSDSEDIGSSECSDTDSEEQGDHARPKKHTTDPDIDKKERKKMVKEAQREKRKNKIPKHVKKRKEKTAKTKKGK

MAP kinase-interacting serine/threonine-protein kinase 2 (Homo sapiens), sequence (Q9HBH9 whole entry, looked up): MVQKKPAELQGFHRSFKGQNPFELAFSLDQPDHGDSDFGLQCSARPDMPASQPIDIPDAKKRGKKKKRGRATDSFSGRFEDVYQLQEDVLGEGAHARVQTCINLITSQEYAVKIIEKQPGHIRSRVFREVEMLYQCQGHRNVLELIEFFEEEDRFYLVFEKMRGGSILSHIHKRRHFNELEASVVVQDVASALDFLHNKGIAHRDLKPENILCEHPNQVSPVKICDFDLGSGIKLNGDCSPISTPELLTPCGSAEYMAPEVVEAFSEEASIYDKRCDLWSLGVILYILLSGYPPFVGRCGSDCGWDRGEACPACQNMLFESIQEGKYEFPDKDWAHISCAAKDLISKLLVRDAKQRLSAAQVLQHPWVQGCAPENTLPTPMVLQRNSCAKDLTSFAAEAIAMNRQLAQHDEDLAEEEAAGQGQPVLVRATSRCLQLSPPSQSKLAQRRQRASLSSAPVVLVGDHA
Serine/threonine-protein kinase 16 (Homo sapiens), sequence (O75716 whole entry): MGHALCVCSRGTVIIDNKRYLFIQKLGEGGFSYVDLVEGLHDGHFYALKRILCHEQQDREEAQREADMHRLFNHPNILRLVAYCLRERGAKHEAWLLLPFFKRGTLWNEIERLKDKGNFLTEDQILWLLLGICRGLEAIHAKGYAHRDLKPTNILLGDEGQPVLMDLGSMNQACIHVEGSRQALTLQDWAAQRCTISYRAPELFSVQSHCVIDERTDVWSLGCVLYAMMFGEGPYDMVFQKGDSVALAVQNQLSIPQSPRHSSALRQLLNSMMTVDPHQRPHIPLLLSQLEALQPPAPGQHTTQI
Tyrosine-protein kinase receptor UFO (Homo sapiens), sequence (P30530 whole entry): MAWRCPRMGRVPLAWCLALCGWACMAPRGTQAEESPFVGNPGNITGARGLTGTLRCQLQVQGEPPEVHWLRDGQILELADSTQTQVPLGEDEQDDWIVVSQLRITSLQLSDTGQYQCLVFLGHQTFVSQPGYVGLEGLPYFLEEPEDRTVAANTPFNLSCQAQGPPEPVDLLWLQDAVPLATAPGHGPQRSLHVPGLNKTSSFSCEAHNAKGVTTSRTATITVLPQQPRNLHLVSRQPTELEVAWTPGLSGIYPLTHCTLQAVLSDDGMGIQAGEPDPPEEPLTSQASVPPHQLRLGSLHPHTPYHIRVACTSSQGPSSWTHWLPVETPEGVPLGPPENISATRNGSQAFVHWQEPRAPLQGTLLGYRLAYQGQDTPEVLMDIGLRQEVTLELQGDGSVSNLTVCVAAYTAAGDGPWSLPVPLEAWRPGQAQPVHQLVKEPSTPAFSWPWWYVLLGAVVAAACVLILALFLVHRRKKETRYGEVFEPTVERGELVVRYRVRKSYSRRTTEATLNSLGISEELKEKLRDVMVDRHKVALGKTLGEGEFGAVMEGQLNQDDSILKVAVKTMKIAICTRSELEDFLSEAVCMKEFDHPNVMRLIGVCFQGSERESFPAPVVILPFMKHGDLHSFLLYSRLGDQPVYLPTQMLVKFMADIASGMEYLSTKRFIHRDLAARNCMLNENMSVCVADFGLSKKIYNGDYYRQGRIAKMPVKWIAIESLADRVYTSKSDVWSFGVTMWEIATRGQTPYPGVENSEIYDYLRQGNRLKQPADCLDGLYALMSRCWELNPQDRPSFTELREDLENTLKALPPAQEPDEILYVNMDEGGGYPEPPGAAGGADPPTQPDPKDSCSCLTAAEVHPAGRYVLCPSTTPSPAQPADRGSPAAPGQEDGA
Dual specificity protein kinase CLK4 (Homo sapiens), sequence (Q9HAZ1 whole entry, looked up): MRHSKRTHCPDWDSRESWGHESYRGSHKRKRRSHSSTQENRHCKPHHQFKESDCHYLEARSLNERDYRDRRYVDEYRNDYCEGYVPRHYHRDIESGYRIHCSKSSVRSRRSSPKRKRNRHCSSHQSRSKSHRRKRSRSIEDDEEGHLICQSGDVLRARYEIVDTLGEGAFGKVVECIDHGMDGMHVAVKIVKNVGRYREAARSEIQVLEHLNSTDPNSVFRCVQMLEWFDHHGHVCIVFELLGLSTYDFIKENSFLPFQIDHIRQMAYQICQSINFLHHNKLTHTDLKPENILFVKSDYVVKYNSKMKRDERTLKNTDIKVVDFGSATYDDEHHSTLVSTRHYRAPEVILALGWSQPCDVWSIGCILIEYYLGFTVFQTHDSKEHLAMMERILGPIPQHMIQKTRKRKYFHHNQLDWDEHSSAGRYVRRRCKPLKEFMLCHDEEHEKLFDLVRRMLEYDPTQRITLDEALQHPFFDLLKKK
Focal adhesion kinase 1, sequence (Q05397 whole entry): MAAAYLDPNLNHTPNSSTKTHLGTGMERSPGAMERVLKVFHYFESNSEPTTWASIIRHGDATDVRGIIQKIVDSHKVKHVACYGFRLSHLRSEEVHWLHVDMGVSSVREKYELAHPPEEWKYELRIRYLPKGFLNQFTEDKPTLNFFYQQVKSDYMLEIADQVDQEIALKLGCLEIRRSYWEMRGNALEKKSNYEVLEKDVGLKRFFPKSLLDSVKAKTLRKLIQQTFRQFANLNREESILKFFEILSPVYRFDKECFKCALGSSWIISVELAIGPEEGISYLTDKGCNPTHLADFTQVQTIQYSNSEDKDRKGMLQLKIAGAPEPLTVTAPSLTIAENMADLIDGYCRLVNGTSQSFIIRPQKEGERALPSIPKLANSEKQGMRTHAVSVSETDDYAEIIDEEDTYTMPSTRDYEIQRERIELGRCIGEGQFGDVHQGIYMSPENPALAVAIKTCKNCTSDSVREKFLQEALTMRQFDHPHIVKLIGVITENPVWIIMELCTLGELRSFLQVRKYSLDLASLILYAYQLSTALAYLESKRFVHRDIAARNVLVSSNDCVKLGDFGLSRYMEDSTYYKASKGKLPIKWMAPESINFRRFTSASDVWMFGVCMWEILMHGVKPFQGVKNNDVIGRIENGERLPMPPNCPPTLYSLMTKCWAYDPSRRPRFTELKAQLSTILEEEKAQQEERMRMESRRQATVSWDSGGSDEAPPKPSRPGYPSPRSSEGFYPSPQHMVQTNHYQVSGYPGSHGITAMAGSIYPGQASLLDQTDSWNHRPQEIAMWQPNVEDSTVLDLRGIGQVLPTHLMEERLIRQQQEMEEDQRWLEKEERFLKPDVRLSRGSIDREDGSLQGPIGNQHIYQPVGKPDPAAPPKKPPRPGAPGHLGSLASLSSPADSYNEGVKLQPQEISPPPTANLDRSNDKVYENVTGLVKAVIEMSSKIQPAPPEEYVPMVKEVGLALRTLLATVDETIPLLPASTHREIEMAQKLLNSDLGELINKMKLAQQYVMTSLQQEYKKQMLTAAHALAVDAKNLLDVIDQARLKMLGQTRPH
Cyclin-dependent kinase 7 (Homo sapiens), sequence (P50613 whole entry): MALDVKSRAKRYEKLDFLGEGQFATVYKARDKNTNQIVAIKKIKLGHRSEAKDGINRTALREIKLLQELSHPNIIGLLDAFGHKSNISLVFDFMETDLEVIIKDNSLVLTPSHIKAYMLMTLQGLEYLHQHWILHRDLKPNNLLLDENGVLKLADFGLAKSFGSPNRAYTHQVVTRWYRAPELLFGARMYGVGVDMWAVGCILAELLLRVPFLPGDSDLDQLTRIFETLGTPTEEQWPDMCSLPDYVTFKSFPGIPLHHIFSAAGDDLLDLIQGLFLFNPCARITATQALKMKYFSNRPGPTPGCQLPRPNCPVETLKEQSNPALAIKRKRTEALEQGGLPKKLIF
Dual specificity protein kinase CLK1, sequence (P49759 whole entry): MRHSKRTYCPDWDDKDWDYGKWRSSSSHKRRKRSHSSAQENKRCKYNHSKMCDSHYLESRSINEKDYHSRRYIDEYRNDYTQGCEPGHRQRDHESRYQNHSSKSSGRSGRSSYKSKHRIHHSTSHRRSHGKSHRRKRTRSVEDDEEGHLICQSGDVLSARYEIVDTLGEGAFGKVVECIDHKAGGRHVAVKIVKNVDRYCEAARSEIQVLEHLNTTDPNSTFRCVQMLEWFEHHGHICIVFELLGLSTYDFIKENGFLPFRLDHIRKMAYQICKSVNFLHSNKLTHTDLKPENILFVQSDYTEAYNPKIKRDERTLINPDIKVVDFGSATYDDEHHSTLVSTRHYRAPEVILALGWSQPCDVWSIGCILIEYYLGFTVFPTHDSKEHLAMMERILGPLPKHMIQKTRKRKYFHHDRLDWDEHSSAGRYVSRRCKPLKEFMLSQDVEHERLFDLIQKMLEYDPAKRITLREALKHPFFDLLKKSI
Mitogen-activated protein kinase 1, sequence (P28482 whole entry): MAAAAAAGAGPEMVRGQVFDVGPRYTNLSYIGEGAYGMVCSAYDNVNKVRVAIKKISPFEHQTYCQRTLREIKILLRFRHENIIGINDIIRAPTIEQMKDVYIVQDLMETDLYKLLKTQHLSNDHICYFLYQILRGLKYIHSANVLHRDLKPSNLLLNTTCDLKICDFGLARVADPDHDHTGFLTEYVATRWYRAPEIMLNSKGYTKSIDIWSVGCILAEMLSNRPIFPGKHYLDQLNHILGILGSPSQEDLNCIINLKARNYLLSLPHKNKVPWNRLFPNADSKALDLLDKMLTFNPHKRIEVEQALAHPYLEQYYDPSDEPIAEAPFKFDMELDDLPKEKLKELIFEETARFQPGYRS

pKd (Focal adhesion kinase 1): 6.36 | Activity [2]: 12% | Activity [4]: 19% | Activity [6]: 0.9% | Activity [9]: 12% | Activity [10]: 6% | Activity [12]: 18% | pKd [16]: 5.72
SMILES: COc1cc(N2CCC(O)CC2)ccc1Nc1cc(Nc2ccccc2S(=O)(=O)C(C)C)c2cc[nH]c2n1
Activity (UTRM10 [1]): inactive | Activity (MCF-10A): Toxic | inhibition (UTRM10 [3]): inactive | Activity (U2OS [5]): Dose-Dependent Effect | Activity (U2OS [7]): Active | Activity (A549): Active | Activity (U2OS [8]): inactive | Activity (U2OS [11]): 1% | Activity (HCT-116): Active | Activity (TERT-RPE1 [13]): Toxic | Activity (U2OS [14]): Active | Activity (U2OS [15]): Dose-Dependent Effect | Activity (TERT-RPE1 [17]): 46.5

Activity [18]: 1.9% | Activity [19]: 1.8% | Activity [20]: 1.4% | Activity [21]: 26% | Activity [22]: 2.2% | Activity [23]: 10%
SMILES: O=C1c2ccccc2-c2n[nH]c3cccc1c23
